Assay [1] concerns the target T1, D(3) dopamine receptor (Homo sapiens, UniProt P35462). Put plainly: Antagonist activity at human dopamine D3 receptor assessed as [35S]GTPgammaS binding preincubated for 15 mins followed by [35S]GTPgammaS addition measured after 40 mins. The assay is classed as functional. For orientation: GTPγS resists hydrolysis and so accumulates on activated G proteins.
For assay [2], the target named is Dopamine receptors; D3 & D4 (Homo sapiens) (UniProt P35462+P21917). Put plainly: Selectivity ratio of Ki for cloned human dopamine D4 receptor to Ki for cloned human dopamine D3 receptor.
The next assay concerns the target T2, D(4) dopamine receptor (Homo sapiens, UniProt P21917).
T2 sequence (P21917 whole entry): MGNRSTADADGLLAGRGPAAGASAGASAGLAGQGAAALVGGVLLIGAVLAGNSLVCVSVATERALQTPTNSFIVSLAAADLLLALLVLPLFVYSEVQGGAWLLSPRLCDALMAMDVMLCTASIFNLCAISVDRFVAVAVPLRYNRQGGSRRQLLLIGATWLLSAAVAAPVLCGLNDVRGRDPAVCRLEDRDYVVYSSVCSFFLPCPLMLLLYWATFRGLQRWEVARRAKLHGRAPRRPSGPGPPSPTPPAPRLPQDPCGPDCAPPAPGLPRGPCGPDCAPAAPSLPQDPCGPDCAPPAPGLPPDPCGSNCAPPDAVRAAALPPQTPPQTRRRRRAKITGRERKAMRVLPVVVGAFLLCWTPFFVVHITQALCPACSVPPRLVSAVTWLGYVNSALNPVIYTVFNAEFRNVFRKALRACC
Put plainly: Displacement of [3H]-spiperone from cloned human dopamine D4 receptor. The essentials: (§1)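 Competition binding at human receptor subtypes by the group's earlier procedure. Ki was calculated from displacement data by the Cheng–Prusoff equation.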
In general terms: Displacement assays read how much labelled ligand stays bound in the presence of the test substance.

For assay [3], the species on record is Homo sapiens. Put plainly: Selectivity ratio of Ki for cloned human dopamine D2 receptor to Ki for cloned human dopamine D3 receptor.
The target in assay [4] is T1, D(3) dopamine receptor. Description: Displacement of [3H]-spiperone from cloned human dopamine D3 receptor. Summed up: as §1
Assay [5] concerns the target D(1A) dopamine receptor (Homo sapiens) (UniProt P21728). Description: Displacement of [3H]-SCH23390 from cloned human dopamine D1 receptor at 1 uM relative to control. Summed up: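 Competition binding at the human D1 receptor. Compounds with little affinity are reported as percent inhibition at the highest concentration tested.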
For a further assay, the target named is D(2) dopamine receptor (Homo sapiens, UniProt P14416). Put plainly: Displacement of [3H]-spiperone from cloned human dopamine D2 receptor. Summed up: as §1
Assay [6] deals with D(3) dopamine receptor (Rattus norvegicus, UniProt P19020). Description: Displacement of [3H]spiperone from rat dopamine D3 receptor expressed in sf9 cells after 60 mins.
Assay [7] addresses Dopamine receptor D2 and D3 (Rattus norvegicus) (UniProt P19020+P61169). Description: Selectivity ratio of Ki for rat dopamine D2 receptor to Ki for rat dopamine D3 receptor.
The species named for assay [8] is Homo sapiens. Put plainly: Selectivity ratio of Ki for dopamine D2 receptor (unknown origin) to Ki for dopamine D3 receptor (unknown origin). Summed up:
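Radioligand competition binding at human D2 and D3 receptors. Ki was derived from displacement data using the Cheng–Prusoff equation. The selectivity value is the D2 Ki divided by the D3 Ki.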

Data on eight compounds can be found in ChEMBL document CHEMBL2429816, “Synthesis and binding affinity of new 1,4-disubstituted triazoles as potential dopamine D(3) receptor ligands” (Bioorg Med Chem Lett, 2013).

D(2) dopamine receptor, sequence (P14416 whole entry): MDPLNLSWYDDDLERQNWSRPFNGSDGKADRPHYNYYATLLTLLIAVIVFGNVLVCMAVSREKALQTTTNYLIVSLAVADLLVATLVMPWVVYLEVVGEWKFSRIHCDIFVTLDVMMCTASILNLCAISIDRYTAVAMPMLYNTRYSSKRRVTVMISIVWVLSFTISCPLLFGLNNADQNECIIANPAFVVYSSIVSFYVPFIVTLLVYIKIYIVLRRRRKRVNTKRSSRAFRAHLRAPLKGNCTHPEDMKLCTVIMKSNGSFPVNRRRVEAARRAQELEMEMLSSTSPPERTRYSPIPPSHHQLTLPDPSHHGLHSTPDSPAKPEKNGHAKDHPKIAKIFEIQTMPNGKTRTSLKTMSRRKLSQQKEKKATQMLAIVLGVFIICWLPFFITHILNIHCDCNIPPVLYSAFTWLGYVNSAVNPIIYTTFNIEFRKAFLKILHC
D(1A) dopamine receptor (Homo sapiens), sequence (P21728 whole entry): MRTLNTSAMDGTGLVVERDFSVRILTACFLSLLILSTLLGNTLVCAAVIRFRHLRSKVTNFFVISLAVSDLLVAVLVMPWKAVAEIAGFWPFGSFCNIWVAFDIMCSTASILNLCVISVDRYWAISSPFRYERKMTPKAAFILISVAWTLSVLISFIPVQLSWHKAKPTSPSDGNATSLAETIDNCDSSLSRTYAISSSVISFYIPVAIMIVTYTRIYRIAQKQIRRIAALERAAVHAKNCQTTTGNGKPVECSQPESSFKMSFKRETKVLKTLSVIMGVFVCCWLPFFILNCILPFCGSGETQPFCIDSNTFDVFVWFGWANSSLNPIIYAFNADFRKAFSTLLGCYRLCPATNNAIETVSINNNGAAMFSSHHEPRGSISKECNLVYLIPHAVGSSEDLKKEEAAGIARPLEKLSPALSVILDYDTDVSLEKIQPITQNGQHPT
Dopamine receptors; D3 & D4 (Homo sapiens), sequence (P35462 whole entry, looked up, one chain of several): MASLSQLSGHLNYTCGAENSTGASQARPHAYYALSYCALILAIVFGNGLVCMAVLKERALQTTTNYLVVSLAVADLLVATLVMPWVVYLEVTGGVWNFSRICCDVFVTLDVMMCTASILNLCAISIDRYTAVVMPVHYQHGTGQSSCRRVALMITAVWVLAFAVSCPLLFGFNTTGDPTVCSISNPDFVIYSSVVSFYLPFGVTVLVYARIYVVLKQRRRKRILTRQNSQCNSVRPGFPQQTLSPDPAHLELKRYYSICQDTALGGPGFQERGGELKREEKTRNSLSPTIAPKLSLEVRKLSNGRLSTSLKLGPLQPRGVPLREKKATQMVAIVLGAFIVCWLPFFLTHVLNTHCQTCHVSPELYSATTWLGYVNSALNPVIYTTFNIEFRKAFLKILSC
T1 sequence (P35462 whole entry): as the sequence (P35462 whole entry, looked up, one chain of several) above
D(3) dopamine receptor (Rattus norvegicus, UniProt P19020), sequence (P19020 whole entry): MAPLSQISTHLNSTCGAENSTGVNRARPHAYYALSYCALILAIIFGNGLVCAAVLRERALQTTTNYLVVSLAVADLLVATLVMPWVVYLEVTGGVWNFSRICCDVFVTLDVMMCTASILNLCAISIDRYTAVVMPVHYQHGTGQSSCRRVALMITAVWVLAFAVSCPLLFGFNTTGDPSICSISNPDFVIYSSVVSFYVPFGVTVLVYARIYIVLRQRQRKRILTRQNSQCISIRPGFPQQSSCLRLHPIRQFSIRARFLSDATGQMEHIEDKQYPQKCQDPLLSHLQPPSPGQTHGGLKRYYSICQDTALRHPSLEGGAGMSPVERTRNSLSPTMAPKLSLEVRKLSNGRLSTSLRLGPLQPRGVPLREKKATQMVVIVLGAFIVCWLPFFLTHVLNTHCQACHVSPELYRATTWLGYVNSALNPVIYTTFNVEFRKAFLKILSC
Dopamine receptor D2 and D3 (Rattus norvegicus), sequence (P19020 whole entry, looked up): as the sequence (P19020 whole entry) above
Dopamine receptor D2 and D3 (Rattus norvegicus), sequence (P61169 whole entry, looked up): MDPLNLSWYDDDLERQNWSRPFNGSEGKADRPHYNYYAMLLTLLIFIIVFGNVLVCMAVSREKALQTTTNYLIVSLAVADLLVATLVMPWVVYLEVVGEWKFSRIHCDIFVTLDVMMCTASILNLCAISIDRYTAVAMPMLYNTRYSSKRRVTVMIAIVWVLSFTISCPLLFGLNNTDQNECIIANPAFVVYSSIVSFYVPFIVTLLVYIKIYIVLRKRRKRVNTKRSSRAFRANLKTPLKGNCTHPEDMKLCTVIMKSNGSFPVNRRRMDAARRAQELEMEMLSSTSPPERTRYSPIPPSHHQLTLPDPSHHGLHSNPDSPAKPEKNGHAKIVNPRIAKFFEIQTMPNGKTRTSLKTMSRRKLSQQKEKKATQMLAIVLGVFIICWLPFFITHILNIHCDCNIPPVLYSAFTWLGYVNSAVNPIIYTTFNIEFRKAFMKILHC

One may read the Kb as the equilibrium dissociation constant of an antagonist, usually derived from a functional assay. For orientation: Ki means a measure of affinity in units of concentration, obtained from inhibition or displacement. A high value points to a looser hold on the target. What is called inhibition is the percentage by which the read-out fell short of the control. Read a low inhibition as little suppression. With `COc1ccccc1N1CCN(CCCCn2cc(-c3ccc(N)cc3)nn2)CC1`, at D(3) dopamine receptor [1], the Kb turned out to be 1.4 nM. The Ratio Ki in assay [2] turned out to be 197; in the assay filed under Homo sapiens [3] it was 73.6. Besides, the results for the Ki on D(4) dopamine receptor, on D(3) dopamine receptor [4] and at D(2) dopamine receptor were 532 nM, 2.7 nM and 199 nM, respectively. The compound also registered an inhibition in assay [5] of 38.4%.

With `NC(=O)c1cccc(N2CCN(CCCCNC(=O)c3ccc(Br)cc3)CC2)c1`, the affinity at D(3) dopamine receptor [6], expressed as Ki, was 1.6 nM. Moreover, in [7], the Ratio Ki came out at 1800.

Regarding `COc1ccc(-c2cn(CCCCN3CCN(c4ccccc4OC)CC3)nn2)cc1`, the Ratio Ki stood at 9.8 in assay [2] and 5.3 in the assay filed under Homo sapiens [3]. The Ki on D(4) dopamine receptor was determined as 395 nM; on D(3) dopamine receptor [4], 40.1 nM; on D(2) dopamine receptor, 212 nM. Further, in assay [5], the inhibition amounted to 44.3%.

As to `COc1ccccc1N1CCN(CCCCn2cc(-c3cccnc3)nn2)CC1`, the Ratio Ki was 14.3 in assay [2] and 1.4 in the assay listed under Homo sapiens [3]. For the same compound, the inhibition constant Ki at D(4) dopamine receptor is 1900 nM; on D(3) dopamine receptor [4] it was 132 nM; on D(2) dopamine receptor, 181 nM. In addition, the inhibition in assay [5] is 40.9%.

For `COc1ccccc1N1CCN(CCCCn2cc(-c3ccc(-c4cnco4)cc3)nn2)CC1`, the Ratio Ki in [2] amounted to 3.2; in the assay filed under Homo sapiens [3] it was 1. Besides, the inhibitory constant (Ki) at D(4) dopamine receptor amounted to 426 nM; at D(3) dopamine receptor [4] it was 135 nM; at D(2) dopamine receptor, 137 nM. In addition, in [5], the inhibition was 50%.

Regarding `COc1ccccc1N1CCN(CCCCn2cc(-c3ccc(Br)cc3)nn2)CC1`, the Ratio Ki in [2] was found to be 3.5; in the assay filed under Homo sapiens [3] it was 2. Also, the Ki worked out at 387 nM at D(4) dopamine receptor, 111 nM at D(3) dopamine receptor [4] and 227 nM at D(2) dopamine receptor. The compound further registered an inhibition in [5] of 44.3%.

In the case of `COc1ccccc1N1CCN(CCCCn2cc(-c3ccccc3)nn2)CC1`, the Ratio Ki in [2] came to 7.9; in the assay listed under Homo sapiens [3], 2.8. In addition, the Ki on D(4) dopamine receptor came to 639 nM; at D(3) dopamine receptor [4], 81.2 nM; on D(2) dopamine receptor, 228 nM. The compound further displayed an inhibition in [5] of 39.4%.

For the compound `CCCN[C@H]1CCc2nc(N)sc2C1` [PRAMIPEXOLE], in the assay listed under Homo sapiens [8], the Ratio Ki came to 72.
